From ChEMBL document CHEMBL1833957, “P1-substituted symmetry-based human immunodeficiency virus protease inhibitors with potent antiviral activity against drug-resistant viruses” (J Med Chem, 2011) come the findings set out here.

Converted amounts (≈) assume the structure as drawn. Bounds are passed on as bounds.

Data set [1] can be described thus: Oral bioavailability in rat at 5 mg/kg. In kind it is ADME, organism-based. The conditions noted are these: in vivo.
Data set [2] can be described thus: Oral bioavailability in rat at 5 mg/kg co-administered with 5 mg/kg of CYP3A4 inhibitor ritonavir relative to iv dose without ritonavir co-administration. The conditions noted are these: in vivo. In kind it is ADME, organism-based. The gist of the method:
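Rats given 5 mg/kg orally with 5 mg/kg ritonavir. Bioavailability (%) is calculated against an IV dose given without ritonavir.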

Data set [3] can be described thus: AUC in rat at 5 mg/kg, po co-administered with 5 mg/kg of CYP3A4 inhibitor ritonavir. Type of data set: ADME, organism-based. As to conditions: plasma. In short, it runs like this: (§1)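 Rats given 5 mg/kg orally together with 5 mg/kg ritonavir. Plasma Cmax is reported in μg/mL and AUC in μg h/mL.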
Data set [4] has as its system Human immunodeficiency virus 1. Briefly: Antiviral activity against HIV1 B26 harboring protease L33F, K45I, M46I, I50V, A71V and V82F mutant infected in human MT4 cells assessed as inhibition of virus-induced cell death after 5 days by MTT assay relative to wild type HIV1 pNL4-3. In kind it is functional.
In data set [5] the test system is Human immunodeficiency virus 1. Put plainly: Antiviral activity against wild type HIV1 pNL4-3 infected in human MT4 cells assessed as inhibition of virus-induced cell death after 5 days by MTT assay. In kind it is functional, organism-based. As to conditions: Human immunodeficiency virus 1, pNL4-3, MT4, 120 h. In short, it runs like this: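 EC50 measured against wild-type virus in MT-4 cells, with no human serum added.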
On the technique in general: Tetrazolium assays rely on reduction of a dye to a coloured formazan, in cell work by metabolically active cells.

Data set [6] deals with Human immunodeficiency virus 1. Put plainly: Antiviral activity against wild type HIV1 pNL4-3 infected in human MT4 cells assessed as inhibition of virus-induced cell death after 5 days by MTT assay in presence of 50% human serum. In kind it is functional, organism-based. The conditions noted are these: Human immunodeficiency virus 1, pNL4-3, MT4, 120 h.
The test system of data set [7] is Human immunodeficiency virus 1. Put plainly: Antiviral activity against HIV1 A17 harboring protease L10F, V32I, M46I, I47V, Q58E and I84V mutant infected in human MT4 cells assessed as inhibition of virus-induced cell death after 5 days by MTT assay relative to wild type HIV1 pNL4-3. Type of data set: functional.
A short description of data set [8]: Cmax in rat at 5 mg/kg, po co-administered with 5 mg/kg of CYP3A4 inhibitor ritonavir. The conditions noted are these: in vivo. Further details: dose 5 mg/kg, route oral. Type of data set: ADME, organism-based. In short, it runs like this:
as §1

Data set [9] has as its system Human immunodeficiency virus 1. Put plainly: Antiviral activity against HIV1 isolate 1 harboring protease L10I, E35D, N37D, M46I, I54V, G57R, L63P, A71V, T74P, I84V, L90M, I93L mutant infected in human MT4 cells assessed as inhibition of virus-induced cell death after 5 days by MTT assay relative to wild type HIV1 pNL4-3. In kind it is functional.
In data set [10] the test system is Human immunodeficiency virus 1. Put plainly: Antiviral activity against HIV1 harboring protease L10I, I13V, G16A, Q18H, L33F, N37D, M46I, I54V, G57R, Q61H,I62V, L63P, A71L, I72T, L76V, V77I, V82A, N88G, L90M, I93L mutant infected in human MT4 cells assessed as inhibition of virus-induced cell death after 5 days by MTT assay relative to wild type HIV1 pNL4-3. Type of data set: functional.

Data set [11] can be described thus: AUC in rat at 5 mg/kg, po. Type of data set: ADME, organism-based. Further details: dose 5 mg/kg, route oral. The conditions noted are these: plasma. In short, it runs like this: (§2)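 Rats given a single 5 mg/kg oral dose with no ritonavir. Plasma Cmax is reported in μg/mL and AUC in μg h/mL.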
Data set [12] is described as follows: Metabolic stability in human liver microsomes assessed as disappearance of the compound after 20 mins. In kind it is ADME, Microsome. As to conditions: read-out: Drug metabolism.
The subject of another data set is Rattus norvegicus. Put plainly: Ratio of AUC in rat at 5 mg/kg, po co-administered with 5 mg/kg CYP3A4 inhibitor ritonavir to AUC in rat at 5 mg/kg, po in the absence of CYP3A4 inhibitor ritonavir. Type of data set: ADME, organism-based. The conditions noted are these: in vivo.
Data set [13] in a line: Cmax in rat at 5 mg/kg, po. Type of data set: ADME, organism-based. Further details: dose 5 mg/kg, route oral. As to conditions: in vivo. In short, it runs like this:
as §2

For data set [14], the system named is Liver microsomes. Put plainly: Metabolic stability in human liver microsomes assessed as disappearance of the compound after 20 mins in the presence of 0.4 uM CYP3A4 inhibitor ritonavir.
Data set [15] relates to Liver microsomes. Put plainly: Metabolic stability in human liver microsomes assessed as disappearance of the compound after 20 mins in the presence of 0.4 uM CYP3A4 inhibitor ritonavir. Type of data set: ADME, Microsome. In general terms: Microsomes from liver hold many membrane-bound enzymes, among them those of drug oxidation.
Data set [16] can be described thus: Aqueous solubility of the compound. The conditions noted are these: buffer. Type of data set: physicochemical.
Data set [17] is described as follows: Permeability of the compound. In kind it is ADME. As to conditions: not told; read-out: permeability.

The bioavailability is the share of a dose that reaches the circulation, judged against a reference dose that is usually intravenous. Broadly, the AUC is the area under the concentration-time curve, a measure of exposure. The EC50 is the midpoint of the concentration-response curve. What is called Cmax is the maximum level reached in the sampled fluid or tissue. The term solubility denotes the concentration that dissolves in the medium under given conditions.

Take `COC(=O)N[C@H](C(=O)N[C@@H](Cc1ccccc1)C[C@H](O)[C@H](Cc1ccc(-c2ccc(CO)cc2)cc1)NC(=O)[C@@H](NC(=O)OC)C(C)(C)C)C(C)(C)C`: the bioavailability in data set [1] was 0%; in data set [2] it was 0.3%. Besides, the AUC in [3] was determined as 10 ng·h/mL. In addition, the “fold change (FC)” value in data set [4] worked out at 2; in data set [7], 2; in data set [9] it was 45; in data set [10], 2. The EC50 in [5] came out at 5 nM; in data set [6], 18 nM. Also, the Cmax in [8] came to 10 ng/mL.

For the compound `COC(=O)N[C@H](C(=O)N[C@@H](Cc1ccccc1)C[C@H](O)[C@H](Cc1ccc(-c2ccccn2)cc1)NC(=O)[C@@H](NC(=O)OC)C(C)(C)C)C(C)(C)C`, the AUC was found to be 190 ng·h/mL in data set [11] and 4880 ng·h/mL in [3]. Besides, the metabolised at 20 min in data set [12] worked out at 40%. Moreover, the “Ratio AUC” value in the data set on Rattus norvegicus is listed as 25. Moreover, the results for the bioavailability in data set [1] and in [2] were 7% and greater than 100%, respectively. Further, the Cmax in data set [13] was found to be 280 ng/mL; in [8], 1550 ng/mL. Further, the “fold change (FC)” value is on record as 29 in data set [4] and 20 in data set [7]. Moreover, the EC50 in [5] is 6 nM; in data set [6] it was 19 nM. The Stability entry in the data set on Liver microsomes [14] and with Liver microsomes [15] was “Stable” in each case.

In the case of `COC(=O)N[C@H](C(=O)N[C@@H](Cc1ccccc1)C[C@H](O)[C@H](Cc1ccc(-c2ccc(OC)cc2)cc1)NC(=O)[C@@H](NC(=O)OC)C(C)(C)C)C(C)(C)C`, the results for the bioavailability in [1] and in [2] were 0% and 14%, respectively. In data set [3], the AUC was determined as 270 ng·h/mL. The “fold change (FC)” value was 30 in data set [4], 48 in data set [7], 34 in data set [9] and 18 in data set [10]. The EC50 in [5] was determined as 1 nM; in data set [6], 3 nM. The highest concentration (Cmax) in [8] was found to be 50 ng/mL.

For the compound `CNC(=O)c1ccc(-c2ccc(C[C@H](NC(=O)[C@@H](NC(=O)OC)C(C)(C)C)[C@@H](O)C[C@H](Cc3ccccc3)NC(=O)[C@@H](NC(=O)OC)C(C)(C)C)cc2)cc1`, the “fold change (FC)” value is 1 in [4], 1 in [7], 7 in data set [9] and 1 in data set [10]. The EC50 in data set [5] amounted to 4 nM; in data set [6], 56 nM.

Consider `COC(=O)N[C@H](C(=O)N[C@@H](Cc1ccccc1)C[C@H](O)[C@H](Cc1ccc(-c2cnc3ccccc3c2)cc1)NC(=O)[C@@H](NC(=O)OC)C(C)(C)C)C(C)(C)C`, for which the area under the curve (AUC) in data set [11] is 30 ng·h/mL; in [3], 1850 ng·h/mL. Moreover, the bioavailability was determined as 1% in [1] and 63% in data set [2]. Further, the Cmax amounted to 20 ng/mL in data set [13] and 220 ng/mL in data set [8].

Regarding `COC(=O)N[C@H](C(=O)N[C@@H](Cc1ccccc1)C[C@H](O)[C@H](Cc1ccc(-c2cccnc2)cc1)NC(=O)[C@@H](NC(=O)OC)C(C)(C)C)C(C)(C)C`, the AUC in data set [11] worked out at 160 ng·h/mL; in [3], 740 ng·h/mL. Also, in data set [12], the metabolised at 20 min was 40%. Further, the bioavailability in data set [1] is 5%; in [2], 25%. Moreover, the Cmax amounted to 180 ng/mL in data set [13] and 430 ng/mL in [8]. For the same compound, the “fold change (FC)” value is 3 in data set [4], 2 in data set [7], 29 in data set [9] and 17 in data set [10]. Further, the EC50 in data set [5] was found to be 11 nM; in [6], 35 nM. Further, the Stability entry in the data set with Liver microsomes [14] and in the data set with Liver microsomes [15] was “Stable” throughout.

As to `COC(=O)N[C@H](C(=O)N[C@@H](Cc1ccccc1)C[C@H](O)[C@H](Cc1ccc(-c2cccc(N)c2)cc1)NC(=O)[C@@H](NC(=O)OC)C(C)(C)C)C(C)(C)C`, the AUC came out at 20 ng·h/mL in [11] and 70 ng·h/mL in [3]. In addition, the bioavailability in [1] was 1%; in data set [2] it was 5%. The Cmax in [13] and in data set [8] was 100 ng/mL in each case. For the same compound, the “fold change (FC)” value stood at 3 in data set [4], 3 in [7], 9 in data set [9] and 1 in [10]. Also, the EC50 turned out to be 5 nM in data set [5] and 20 nM in [6].

On to `COC(=O)N[C@H](C(=O)N[C@@H](Cc1ccccc1)C[C@H](O)[C@H](Cc1ccc(-c2ccc(C(C)=O)cc2)cc1)NC(=O)[C@@H](NC(=O)OC)C(C)(C)C)C(C)(C)C`, for which the bioavailability in data set [1] came to 0%; in [2], 27%. Also, the AUC in data set [3] was determined as 220 ng·h/mL. The “fold change (FC)” value in data set [4] came to 8; in data set [7], 9; in [9] it was 28; in data set [10] it was 4. Further, the EC50 was 1 nM in data set [5] and 3 nM in data set [6]. In addition, the Cmax in [8] is 50 ng/mL.

For `COC(=O)N[C@H](C(=O)N[C@@H](Cc1ccccc1)C[C@H](O)[C@H](Cc1ccc(-c2ccc(CO)nc2)cc1)NC(=O)[C@@H](NC(=O)OC)C(C)(C)C)C(C)(C)C`, the “fold change (FC)” value in data set [4] amounted to 0.6; in data set [7], 0.2; in data set [9], 12; in [10] it was 2. Besides, the EC50 is 14 nM in [5] and 45 nM in data set [6].

Regarding `COC(=O)N[C@H](C(=O)N[C@@H](Cc1ccccc1)C[C@H](O)[C@H](Cc1ccc(-c2ccc(N)cc2)cc1)NC(=O)[C@@H](NC(=O)OC)C(C)(C)C)C(C)(C)C`, the “fold change (FC)” value in [4] is listed as 9; in data set [7], 7; in [9], 45; in data set [10], 7. Also, the EC50 in data set [5] amounted to 6 nM; in data set [6], 38 nM.

Turning to `COC(=O)N[C@H](C(=O)N[C@@H](Cc1ccccc1)C[C@H](O)[C@H](Cc1ccc(-c2cncc(F)c2)cc1)NC(=O)[C@@H](NC(=O)OC)C(C)(C)C)C(C)(C)C`, the AUC in data set [11] was 160 ng·h/mL. Moreover, the metabolised at 20 min in data set [12] came to 40%. The compound further yielded a bioavailability in data set [1] of 13%. In addition, in data set [13], the peak concentration (Cmax) was 110 ng/mL. Besides, the “fold change (FC)” value in [4] worked out at 3; in [7] it was 3; in data set [9], 38; in data set [10], 2. The EC50 in data set [5] came out at 4 nM; in data set [6] it was 24 nM. This compound also yielded a solubility in data set [16] of 10.4 µM (≈ 7.51 µg/mL). In addition, the Papp in data set [17] was found to be 7.3 ×10⁻⁶ cm/s.

With `COC(=O)N[C@H](C(=O)N[C@@H](Cc1ccccc1)C[C@H](O)[C@H](Cc1ccc(-c2cccc(CO)c2)cc1)NC(=O)[C@@H](NC(=O)OC)C(C)(C)C)C(C)(C)C`, the “fold change (FC)” value in [4] was found to be 1; in data set [7], 1; in [9], 52; in [10], 4. For the same compound, the EC50 in [5] turned out to be 21 nM; in data set [6], 92 nM.
